According to the RNAGym collection of RNA variant scans (doi:10.1126/science.aae0568):
Fewer inactive variants are shown than the library holds.

B1: tRNA (parent)
chain: GUUCCGUUGGCGUAAUGGUAACGCGUCUCCCUCCUAAGGAGAAGACUGCGGGUUCGAGUCCCGUACGGAACG

Variants of: B1
Assay: yeast fitness relative to wild type (ratio to wild type); higher = fitter; tRNA-Arg(CCU), competitive growth, 37 C, YPD
Method in brief: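 Changes in genotype frequencies gave Darwinian fitness relative to wild type. Frequencies were read by 100-nucleotide paired-end sequencing of gene amplicons before and after pooled Saccharomyces cerevisiae strains, carrying tRNA-Arg(CCU) gene variants at the native locus, were competed in YPD at 37°C for 24 hours in six replicates. A genotype was kept only with ≥ 100 starting reads, and estimates < 0.5 were set to 0.5.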
In the case of C5U U13G C33A A37C C61U, the yeast fitness is reported as ≤ 0.5.
With G6A A14U G23U the yeast fitness was ≤ 0.5.
With G6A A15G C22A G25A C33U G52C G56C the yeast fitness was ≤ 0.5.
For G6A A21G A43U A70G, the yeast fitness was ≤ 0.5.
For G6A A20U C27U A57U, the yeast fitness was ≤ 0.5.
With G6A A20C C61A the yeast fitness was ≤ 0.5.
G6A A20C C61U showed a yeast fitness of 0.663.
With G6A C11U U13C C27G A69C the yeast fitness was 0.541.
Variant C5U U32A G50A has a yeast fitness of 0.581.
In the case of G6A C11G C33G A70U, the yeast fitness is reported as ≤ 0.5.
For G6A A20C C27U, the yeast fitness was 0.663.
For C5U U54G, the yeast fitness was 0.647.
With C5U U54C the yeast fitness was 0.805.
In the case of C5U U54A, the yeast fitness is reported as 0.699.
In the case of G6A A45C A70U, the yeast fitness is reported as ≤ 0.5.
For G6A C11A A40G G56C C61G A70U, the yeast fitness was ≤ 0.5.
In the case of C5U U13G C27U C29A A36U A40C G52C, the yeast fitness is reported as ≤ 0.5.
For C5U U16A C34A G63A, the yeast fitness was ≤ 0.5.
With C5U U19G G67A the yeast fitness was 0.649.
With G6A A14G the yeast fitness was 0.844.
For C5U U16A, the yeast fitness was 0.882.
Variant C5U U32C A45G C46A has a yeast fitness of 0.602.
For G6A C11U U13C A43G G67U, the yeast fitness was ≤ 0.5.
C5U U32C C55U showed a yeast fitness of 0.564.
C5U U16A C46A showed a yeast fitness of 1.07.
In the case of C5U U16A C46A G68A, the yeast fitness is reported as 0.625.
C5U U35C A36U G38A C46A U54C showed a yeast fitness of 0.556.
With C5U U19G G23A C46A the yeast fitness was ≤ 0.5.
In the case of G6A A40G G44A, the yeast fitness is reported as 0.614.
In the case of G6A A45C C46G C66U, the yeast fitness is reported as ≤ 0.5.
For C5U U28A G41A, the yeast fitness was 0.534.
With G6A A14G G17C the yeast fitness was ≤ 0.5.
G6A A14C A40U A43G G48A gave a yeast fitness of 0.607.
In the case of C5U U16C C24U A42C A57U, the yeast fitness is reported as ≤ 0.5.
For G6A A21C C62U, the yeast fitness was ≤ 0.5.
With G6A A20U C29G C49G G63C the yeast fitness was ≤ 0.5.
For G6A C11A C46A A57G, the yeast fitness was ≤ 0.5.
In the case of G6A C11G C24U, the yeast fitness is reported as ≤ 0.5.
C5U U26A U59C showed a yeast fitness of 0.722.
In the case of G6A A15U A20G, the yeast fitness is reported as ≤ 0.5.
In the case of G6A A36G C60G C66U, the yeast fitness is reported as ≤ 0.5.
C5U U16C A69C showed a yeast fitness of 0.671.
With G6A C11A U54G the yeast fitness was 0.563.
For G6A A14C C24U, the yeast fitness was 0.597.
For G6A A14C A42U C62A C66U, the yeast fitness was ≤ 0.5.
For G6A A36U G56A C66U, the yeast fitness was ≤ 0.5.
In the case of G6A A40G A42G, the yeast fitness is reported as 0.554.
Work on G6A A37G G51C C61U yielded a yeast fitness of 0.528.
In the case of G6A A42G U64C, the yeast fitness is reported as 0.629.
In the case of C5U U53C, the yeast fitness is reported as 0.747.
For C5U U53A, the yeast fitness was 0.604.
In the case of C5U U16G A57G C62G C66U, the yeast fitness is reported as ≤ 0.5.
With G6A A15U A20U G38C the yeast fitness was ≤ 0.5.
In the case of C5U U35C A36U G38A C46A U54C G68C, the yeast fitness is reported as ≤ 0.5.
For G6A C11U U13C A70G, the yeast fitness was ≤ 0.5.
For G6A A15C A20U C29U, the yeast fitness was ≤ 0.5.
In the case of C5U U28C C33G G38A U64G, the yeast fitness is reported as ≤ 0.5.
For G6A A15G C30A A57G, the yeast fitness was ≤ 0.5.
In the case of C5U U32C A45C, the yeast fitness is reported as 0.733.
With G6A A40G G41A A42G the yeast fitness was ≤ 0.5.
In the case of G6A A21C C34U C49U C55G C62U, the yeast fitness is reported as ≤ 0.5.
With C5U U13C U19A A21U C24A U54C the yeast fitness was ≤ 0.5.
C5U U19C C22U showed a yeast fitness of 0.721.
For C5U U16A A42U, the yeast fitness was 0.666.
With C5U U28A C62G the yeast fitness was ≤ 0.5.
C5U U13G showed a yeast fitness of 1.02.
With G6A C11U C22U the yeast fitness was 0.566.
For C5U U47C A57U G67C, the yeast fitness was ≤ 0.5.
For C5U U28G A45C C66U, the yeast fitness was 0.599.
C5U U28C showed a yeast fitness of 0.976.
C5U U28A showed a yeast fitness of 0.864.
C5U U28G gave a yeast fitness of 0.71.
In the case of G6A A14U C33G, the yeast fitness is reported as ≤ 0.5.
In the case of G6A A20U, the yeast fitness is reported as 0.851.
G6A A20C showed a yeast fitness of 0.714.
For C5U U28A U35C U59A, the yeast fitness was ≤ 0.5.
For C5U U19G A21U C29G, the yeast fitness was ≤ 0.5.
In the case of G6A A45G A65U, the yeast fitness is reported as 0.771.
G6A A14C C24U G50A A57U A70U gave a yeast fitness of 0.745.
Variant G6A C11A A14C U19C G23A U32A A42C has a yeast fitness of 0.532.
With G6A A40U G56C the yeast fitness was ≤ 0.5.
In the case of G6A A36U C66U G67A, the yeast fitness is reported as ≤ 0.5.
Work on G6A C11U yielded a yeast fitness of 0.801.
G6A C11A showed a yeast fitness of 0.639.
In the case of G6A A21U C33U A57U U59C, the yeast fitness is reported as ≤ 0.5.
G6A A43G A69U showed a yeast fitness of 0.716.
Variant G6A A15G C29U has a yeast fitness of 0.607.
In the case of G6A A15G C29A, the yeast fitness is reported as ≤ 0.5.
With G6A A15C C27A A37G A43G the yeast fitness was ≤ 0.5.
For G6A A15C A20U C61G, the yeast fitness was 0.565.
In the case of G6A A20G A36G C49G C62A C66U, the yeast fitness is reported as ≤ 0.5.
With G6A A57C G63A A65C A70C the yeast fitness was ≤ 0.5.
With G6A A15G C46A the yeast fitness was 0.557.
For G6A C11A G17A U35G U59C, the yeast fitness was ≤ 0.5.
With C5U U26A C55G the yeast fitness was ≤ 0.5.
In the case of G6A A14U A21U G25C C60U C61A C62G, the yeast fitness is reported as ≤ 0.5.
For C5U U54A A69U, the yeast fitness was ≤ 0.5.
Work on G6A A20C C66U yielded a yeast fitness of 0.889.
For C5U U28A G41A U54C, the yeast fitness was ≤ 0.5.
With G6A C11A C27G U35A A43U U54C A65G the yeast fitness was ≤ 0.5.
With C5U U35C U54C C55A the yeast fitness was ≤ 0.5.
In the case of G6A A36G A45C, the yeast fitness is reported as 0.751.
Work on G6A A43U yielded a yeast fitness of 0.747.
With G6A A43C the yeast fitness was 0.779.
In the case of G6A A20C C49G G50C, the yeast fitness is reported as ≤ 0.5.
G6A A45C C46G showed a yeast fitness of 0.617.
Variant G6A A65U has a yeast fitness of 0.925.
G6A A65G gave a yeast fitness of 0.88.
With C5U U64A the yeast fitness was 0.933.
Variant C5U U64C has a yeast fitness of 0.932.
C5U U64G showed a yeast fitness of 0.853.
Variant C5U U13G G44A A57U has a yeast fitness of 0.642.
C5U U19C A69G gave a yeast fitness of 0.706.
G6A A15G U26A C30G C46U gave a yeast fitness of 0.661.
For G6A A57C G58A, the yeast fitness was ≤ 0.5.
With G6A A45G A69C the yeast fitness was 0.748.
C5U U26A A65U G68U gave a yeast fitness of 0.548.
G6A A42C C62A showed a yeast fitness of 0.97.
With G6A C11G U35A A37U A70C the yeast fitness was ≤ 0.5.
G6A A42G G50C gave a yeast fitness of 0.62.
With G6A A20U C61U G67A G68U the yeast fitness was ≤ 0.5.
For G6A A37U C62G, the yeast fitness was ≤ 0.5.
C5U U35C A45C gave a yeast fitness of 0.743.
For G6A A57U A65C A70C, the yeast fitness was 0.534.
For C5U U28C C29G C49U, the yeast fitness was ≤ 0.5.
With C5U U35G the yeast fitness was 0.592.
In the case of C5U U35A, the yeast fitness is reported as 0.615.
Work on G6A A15G yielded a yeast fitness of 0.712.
G6A A15U gave a yeast fitness of 0.628.
G6A A15C showed a yeast fitness of 0.601.
With G6A A15C A20U G68A the yeast fitness was ≤ 0.5.
For G6A A14G C46G C62G, the yeast fitness was ≤ 0.5.
In the case of G6A A37C A42C A69C, the yeast fitness is reported as ≤ 0.5.
For G6A A40G A45U G56A, the yeast fitness was ≤ 0.5.
With C5U U16G U64C the yeast fitness was 0.932.
With G6A A14G C22G the yeast fitness was ≤ 0.5.
With G6A A15C C22G C33U U59G C62G the yeast fitness was 0.634.
For G6A C22G A37G U47A A70C, the yeast fitness was ≤ 0.5.
G6A A37G G68A A69G gave a yeast fitness of 0.545.
With G6A C11G C34G A42G C62U the yeast fitness was 0.609.
For G6A A20U C27A, the yeast fitness was ≤ 0.5.
In the case of C5U U13G A15U, the yeast fitness is reported as ≤ 0.5.
In the case of C5U U13G A15C, the yeast fitness is reported as 0.509.
Variant C5U U47G has a yeast fitness of 0.615.
In the case of G6A A20C C55A G68A, the yeast fitness is reported as ≤ 0.5.
With C5U U19A A20U G48A C60A the yeast fitness was ≤ 0.5.
In the case of C5U U26A C60G A70G, the yeast fitness is reported as ≤ 0.5.
In the case of G6A A43U U53C A57C A65U, the yeast fitness is reported as ≤ 0.5.
With C5U U26C A70U the yeast fitness was 0.723.
In the case of G6A A20C A45U C46U A57C, the yeast fitness is reported as 0.501.
For C5U U13G C33A A37C G52C, the yeast fitness was ≤ 0.5.
G6A A21C C33G A45C G50C showed a yeast fitness of 0.515.
Work on C5U U19G yielded a yeast fitness of 1.
With C5U U19A the yeast fitness was 0.906.
With C5U U26A A43U the yeast fitness was 0.715.
For G6A A20G C46U, the yeast fitness was 0.723.
For G6A A21G C46A U54C, the yeast fitness was ≤ 0.5.
With G6A C11U U13C C27G the yeast fitness was 0.507.
For C5U U19G C46A C55G, the yeast fitness was ≤ 0.5.
For G6A A21C U47A A70G, the yeast fitness was ≤ 0.5.
In the case of G6A C11G U35A A37U, the yeast fitness is reported as ≤ 0.5.
With G6A A36U C61G the yeast fitness was 0.646.
For G6A A20U C62G C66G, the yeast fitness was ≤ 0.5.
Variant C5U U13G A57C has a yeast fitness of 0.755.
With C5U U47C A57C the yeast fitness was ≤ 0.5.
In the case of G6A C11A A15G C49G G51C G68A, the yeast fitness is reported as ≤ 0.5.
C5U U16C A36G gave a yeast fitness of 0.73.
